Values after ≈ are worked out from the molar mass of the structure shown. Active and inactive are the calls of the source. No cut-off for these calls is given here. *1 amine or outer side, *2 acyl side, *3 side chain or, on linkers, in order; H or OH if unused. Where a SMILES comes first, the peptide text is derived from it. [ ]: non-standard residue; d: D form. The star is where a group is joined. X2 = C/C(=N\OCC(=O)*)c1ccc(NC(=O)c2cc(Br)ccc2O)cc1; X1 = C/C(=N\OCC(=O)[*:2])c1ccc(N[*:1])cc1; Benzoyl(5-Br-2-OH) = O=C(c1cc(Br)ccc1O)*; Palmitoyl = CCCCCCCCCCCCCCCC(=O)*; X3 = O=C(c1cc(Cl)ccc1O)*; Butyryl = CCCC(=O)*
How the values were obtained:
[1] = test system: Mycobacterium tuberculosis; assay: Antimycobacterial activity against Mycobacterium tuberculosis H37Rv ATCC 27294 assessed as reduction in bacterial growth after 28 days by serial dilution method; format: functional; details: H37Rv ATCC 27294, 672 h, time 28 day
How it was run: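 Broth MIC in Sula semisynthetic medium, pH 6.5; 4-week incubation, with 21-day values […] where indicated. Drug-free inoculated bacteria served as growth control. MIC also expressed as drug content (µg/mL) = MIC (µM) × average SAL molar mass × number of SAL per conjugate / 1000.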

[2] = Retention time of the compound by RP-HPLC analysis; format: physicochemical
How it was run: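 Analytical RP-HPLC on a C18 column (5 μm, 100 Å, 4.6 × 150 mm). Eluent A 0.1% TFA in water, eluent B 0.1% TFA in acetonitrile-water 80:20. Gradient 0% B for 5 min, to 60% B at 15 min, to 100% B at 25 min. Flow 1 mL/min, detection at 220 nm.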

[3] = test system: Mycobacteroides abscessus; assay: Antimycobacterial activity against Mycobacterium abscessus ATCC 19977 assessed as reduction in bacterial growth after 7 days by serial dilution method; format: functional; details: ATCC 19977, 168 h, time 7 day
How it was run: (§1)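 MIC determined in Sula semisynthetic medium, pH 6.5, 1 week incubation. Growth inhibition confirmed by plating on Löwenstein-Jensen solid medium and counting CFU. Bacteria inoculated without drug served as growth control.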

[4] = test system: Mycobacterium tuberculosis; assay: Antimycobacterial activity against Mycobacterium tuberculosis H37Rv ATCC 27294 assessed as reduction in colony forming unit after 28 days by serial dilution method; format: functional, organism-based; details: time 28.0 day
How it was run: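 After the 4-week MIC incubation in Sula semisynthetic medium (pH 6.5), growth inhibition confirmed by plating on Löwenstein-Jensen solid medium and counting colony forming units.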

[5] = test system: Mycobacteroides abscessus; assay: Antimycobacterial activity against Mycobacterium abscessus ATCC 19977 assessed as reduction in colony forming unit after 7 days by serial dilution method; format: functional, organism-based; details: time 7.0 day; how it was run: as §1
[6] = test system: MONO-MAC-6; assay: Cytostatic activity against human MONO-MAC-6 cells assessed as reduction in cell viability incubated for 24 hrs by MTT assay; format: functional, cell-based; details: MONO-MAC-6, 24 h
How it was run: (§2)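 MTT viability assay after 24 h exposure of MonoMac6 human monocytic cells or HepG2 human hepatocellular carcinoma cells. Top concentration 200 μM. IC50 taken from dose-response curves as the concentration reducing viability to 50% of maximal.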

[7] = test system: HepG2; assay: Cytostatic activity against human HepG2 cells assessed as reduction in cell viability incubated for 24 hrs by MTT assay; format: functional, cell-based; details: HepG2, 24 h; how it was run: as §2
[8] = Selectivity index, ratio of IC50 for cytostatic activity against human MONO-MAC-6 cells to MIC for antimycobacterial activity against Mycobacterium tuberculosis H37Rv ATCC 27294; format: toxicity, cell-based; details: read-out: Selectivity Index
How it was run: (§3)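 MTT assay on MonoMac6 or HepG2 cells after 24 h exposure, top concentration 200 µM. SI = IC50 (µM)/MIC (µM) against H37Rv from the 4-week Sula medium assay.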

[9] = Selectivity index, ratio of IC50 for cytostatic activity against human HepG2 cells to MIC for antimycobacterial activity against Mycobacterium tuberculosis H37Rv ATCC 27294; format: toxicity, cell-based; details: read-out: Selectivity Index; how it was run: as §3
[10] = Stability in rat liver lysosomal homogenate assessed as drug degradation at 50 uM and measured upto 24 hrs by HPLC-MS analysis; format: ADME, subcellular, Lysosome; details: tissue homogenate
How it was run: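 Conjugates incubated in rat liver lysosomal homogenate. Reaction mixtures sampled at 5 min, 1 h, 2 h, 4 h, 8 h and 24 h and analysed by HPLC-MS (chromatograms and mass spectra) to identify intact conjugate, fragments and cleavage sites.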

[11] = test system: Mycobacterium tuberculosis; assay: […] antimycobacterial activity against Mycobacterium tuberculosis H37Rv ATCC 27294 infected in human MONO-MAC-6 cells assessed as reduction in colony forming unit at 125 uM for 6 days by colony counting based analysis; format: functional, organism-based; details: time 6.0 day
How it was run: (§4)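 MonoMac6 monolayers infected with H37Rv, then treated with compound at 125 or 250 µM for 3 days. Treatment repeated with fresh compound solution for another 3 days. Intracellular bacteria quantified as CFU against untreated infected cells.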

[12] = test system: Mycobacterium tuberculosis; assay: […] antimycobacterial activity against Mycobacterium tuberculosis H37Rv ATCC 27294 infected in human MONO-MAC-6 cells assessed as reduction in colony forming unit at 250 uM for 6 days by colony counting based analysis; format: functional, organism-based; details: time 6.0 day; how it was run: as §4

SMILES | MIC [1] [µM] | Retention_time [2] [min] | MIC [3] [µM] | Activity [4] | Activity [5] | IC50 [6] [µM] | IC50 [7] [µM] | selectivity ratio [8] | selectivity ratio [9] | Stability [10] | Activity [11] | Activity [12]
C/C(=N\OCC(=O)NCCCC[C@H](NC(=O)[C@@H]1CCCN1C(=O)[C@H](CCCCN)NC(=O)[C@@H](NC(=O)CO/N=C(\C)c1ccc(NC(=O)c2cc(Br)ccc2O)cc1)[C@@H](C)O)C(=O)NCC(=O)N[C@H](C(=O)N[C@@H](CCCCN)C(=O)N1CCC[C@H]1C(=O)N[C@@H](CCCCN)C(=O)NCC(=O)N[C@H](C(=O)N[C@@H](CCCCN)C(=O)N1CCC[C@H]1C(=O)N[C@@H](CCCCN)C(=O)NCC(=O)N[C@H](C(=O)N[C@@H](CCCCN)C(=O)N1CCC[C@H]1C(=O)N[C@@H](CCCCN)C(=O)NCC(N)=O)[C@@H](C)O)[C@@H](C)O)[C@@H](C)O)c1ccc(NC(=O)c2cc(Br)ccc2O)cc1 ({Benzoyl(5-Br-2-OH)}-[X1]TKPK(X2)GTKPKGTKPKGTKPKG-NH2) | 42.2 (≈ 120 µg/mL) | 16.3 | 70.4 (≈ 200 µg/mL) | Active | Active | 39.1 | 79.7 | 0.9 | 1.9 | Unstable | inactive | Active
C/C(=N\OCC(=O)N[C@H](C(=O)N[C@@H](CCCCN)C(=O)N1CCC[C@H]1C(=O)N[C@@H](CCCNC(=N)N)C(=O)O)[C@@H](C)O)c1ccc(NC(=O)c2cc(Br)ccc2O)cc1 ({Benzoyl(5-Br-2-OH)}-[X1]TKPR-OH) | 45 (≈ 40 µg/mL) | – | 225 (≈ 200 µg/mL) | Active | Active | > 200 | > 200 | > 4.4 | > 4.4 | Unstable | Active | Active
C/C(=N\OCC(=O)N[C@H](C(=O)N[C@@H](CCCCN)C(=O)N1CCC[C@H]1C(=O)N1CCC[C@H]1C(=O)N[C@@H](CCCNC(=N)N)C(=O)O)[C@@H](C)O)c1ccc(NC(=O)c2cc(Br)ccc2O)cc1 | – | – | – | – | – | > 200 | > 200 | > 9.9 | > 9.9 | Unstable | – | –
CCCCCCCCCCCCCCCC(=O)NCCCC[C@H](NC(=O)[C@@H]1CCCN1C(=O)[C@H](CCCCN)NC(=O)[C@@H](NC(=O)CO/N=C(\C)c1ccc(NC(=O)c2cc(Cl)ccc2O)cc1)[C@@H](C)O)C(=O)NCC(=O)N[C@H](C(=O)N[C@@H](CCCCN)C(=O)N1CCC[C@H]1C(=O)N[C@@H](CCCCN)C(=O)NCC(=O)N[C@H](C(=O)N[C@@H](CCCCN)C(=O)N1CCC[C@H]1C(=O)N[C@@H](CCCCN)C(=O)NCC(=O)N[C@H](C(=O)N[C@@H](CCCCN)C(=O)N1CCC[C@H]1C(=O)N[C@@H](CCCCN)C(=O)NCC(N)=O)[C@@H](C)O)[C@@H](C)O)[C@@H](C)O (X3-[X1]TKPK(Palmitoyl)GTKPKGTKPKGTKPKG-NH2) | 94.5 (≈ 250 µg/mL) | – | 75.6 (≈ 200 µg/mL) | Active | Active | 16.8 | 42.9 | 0.2 | 0.5 | – | Active | Active
C/C(=N\OCC(=O)NCC(=O)N[C@@H](Cc1ccccc1)C(=O)N[C@@H](CC(C)C)C(=O)NCC(=O)N[C@H](C(=O)N[C@@H](CCCCN)C(=O)N1CCC[C@H]1C(=O)N[C@@H](CCCCN)C(=O)NCC(N)=O)[C@@H](C)O)c1ccc(NC(=O)c2cc(Br)ccc2O)cc1 ({Benzoyl(5-Br-2-OH)}-[X1]GFLGTKPKG-NH2) | 31 (≈ 40.1 µg/mL) | – | 155 (≈ 200 µg/mL) | Active | Active | > 200 | 163 | > 6.5 | 5.3 | Unstable | Active | Active
C/C(=N\OCC(=O)N[C@H](C(=O)N[C@@H](CCCCN)C(=O)N1CCC[C@H]1C(=O)N[C@@H](CCCCN)C(=O)NCC(=O)O)[C@@H](C)O)c1ccc(NC(=O)c2cc(Br)ccc2O)cc1 ({Benzoyl(5-Br-2-OH)}-[X1]TKPKG-OH) | 65.3 (≈ 60 µg/mL) | – | 218 (≈ 200 µg/mL) | Active | Active | > 200 | 191 | > 3.1 | 2.9 | Unstable | Active | Active
C/C(=N\OCC(=O)N[C@H](C(=O)N[C@@H](CCCCN)C(=O)N1CCC[C@H]1C(=O)N[C@@H](CCCCN)C(=O)NCC(=O)N[C@H](C(=O)N[C@@H](CCCCN)C(=O)N1CCC[C@H]1C(=O)N[C@@H](CCCCN)C(=O)NCC(=O)N[C@H](C(=O)N[C@@H](CCCCN)C(=O)N1CCC[C@H]1C(=O)N[C@@H](CCCCN)C(=O)NCC(=O)N[C@H](C(=O)N[C@@H](CCCCN)C(=O)N1CCC[C@H]1C(=O)N[C@@H](CCCCN)C(=O)NCC(N)=O)[C@@H](C)O)[C@@H](C)O)[C@@H](C)O)[C@@H](C)O)c1ccc(NC(=O)c2cc(Cl)ccc2O)cc1 (X3-[X1]TKPKGTKPKGTKPKGTKPKG-NH2) | 83 (≈ 200 µg/mL) | – | 41.5 (≈ 99.9 µg/mL) | Active | Active | > 200 | > 200 | > 2.4 | > 2.4 | – | Active | Active
CCCC(=O)NCCCC[C@H](NC(=O)[C@@H]1CCCN1C(=O)[C@H](CCCCN)NC(=O)[C@@H](NC(=O)CO/N=C(\C)c1ccc(NC(=O)c2cc(Br)ccc2O)cc1)[C@@H](C)O)C(=O)NCC(=O)N[C@H](C(=O)N[C@@H](CCCCN)C(=O)N1CCC[C@H]1C(=O)N[C@@H](CCCCN)C(=O)NCC(=O)N[C@H](C(=O)N[C@@H](CCCCN)C(=O)N1CCC[C@H]1C(=O)N[C@@H](CCCCN)C(=O)NCC(=O)N[C@H](C(=O)N[C@@H](CCCCN)C(=O)N1CCC[C@H]1C(=O)N[C@@H](CCCCN)C(=O)NCC(N)=O)[C@@H](C)O)[C@@H](C)O)[C@@H](C)O ({Benzoyl(5-Br-2-OH)}-[X1]TKPK(Butyryl)GTKPKGTKPKGTKPKG-NH2) | 63.4 (≈ 160 µg/mL) | 14.7 | 79.3 (≈ 200 µg/mL) | Active | Active | > 200 | 81.6 | > 3.2 | 1.3 | – | Active | Active
